Test [1] deals with HepG2 cells. Nature of the test: Oxidative stress assay. The format is cell-based. The note with it: HepG2, 24-hour incubation; for concentrations with significant increases in ROS: DHE fluorescence vs 0.2% DMSO. In short, it runs like this:
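Intracellular ROS were read by dihydroethidium fluorescence and expressed as fold change versus 0.2% DMSO vehicle, with troglitazone as positive control. Nominal concentrations covered each compound's predicted plasma and liver Cmax (PBPK). Reported values come from the 24-hour exposure; a 1-hour exposure was also run. Plotted with standard deviation; significance by Kruskal–Wallis test.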

Test [2] concerns HepG2 cells. Nature of the test: Cellular respiration assay. The class given is cell-based. The note with it: HepG2, 1-hour incubation; for decrease in OCR within predicted physiological range (in words): plasma Cmax to liver Cmax. In short, it runs like this:
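HepG2 cells incubated 1 h with test compound (parent compounds or metabolites), then run on a Seahorse XFe96 per the Mito Stress Test Kit protocol. Baseline oxygen consumption rate is expressed as fold change versus 0.2% DMSO vehicle. The physiological range spans predicted plasma Cmax to predicted liver Cmax, from a PBPK model using the liver:blood Kp.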

Another test has as its target human BSEP (Homo sapiens, UniProt O95342). The test is described as follows: BSEP inhibition, taurocholate uptake in HEK293 human BSEP vesicles. The class given is biochemical.
The subject of a further test is GSH in the liver. The note with it: rats, intravenous administration; cited from earlier work.
The subject of another test is liver GSH. The note with it: mice, intravenous, after a toxic dose of acetaminophen; cited from earlier work.

Sequence of human BSEP (O95342 whole entry): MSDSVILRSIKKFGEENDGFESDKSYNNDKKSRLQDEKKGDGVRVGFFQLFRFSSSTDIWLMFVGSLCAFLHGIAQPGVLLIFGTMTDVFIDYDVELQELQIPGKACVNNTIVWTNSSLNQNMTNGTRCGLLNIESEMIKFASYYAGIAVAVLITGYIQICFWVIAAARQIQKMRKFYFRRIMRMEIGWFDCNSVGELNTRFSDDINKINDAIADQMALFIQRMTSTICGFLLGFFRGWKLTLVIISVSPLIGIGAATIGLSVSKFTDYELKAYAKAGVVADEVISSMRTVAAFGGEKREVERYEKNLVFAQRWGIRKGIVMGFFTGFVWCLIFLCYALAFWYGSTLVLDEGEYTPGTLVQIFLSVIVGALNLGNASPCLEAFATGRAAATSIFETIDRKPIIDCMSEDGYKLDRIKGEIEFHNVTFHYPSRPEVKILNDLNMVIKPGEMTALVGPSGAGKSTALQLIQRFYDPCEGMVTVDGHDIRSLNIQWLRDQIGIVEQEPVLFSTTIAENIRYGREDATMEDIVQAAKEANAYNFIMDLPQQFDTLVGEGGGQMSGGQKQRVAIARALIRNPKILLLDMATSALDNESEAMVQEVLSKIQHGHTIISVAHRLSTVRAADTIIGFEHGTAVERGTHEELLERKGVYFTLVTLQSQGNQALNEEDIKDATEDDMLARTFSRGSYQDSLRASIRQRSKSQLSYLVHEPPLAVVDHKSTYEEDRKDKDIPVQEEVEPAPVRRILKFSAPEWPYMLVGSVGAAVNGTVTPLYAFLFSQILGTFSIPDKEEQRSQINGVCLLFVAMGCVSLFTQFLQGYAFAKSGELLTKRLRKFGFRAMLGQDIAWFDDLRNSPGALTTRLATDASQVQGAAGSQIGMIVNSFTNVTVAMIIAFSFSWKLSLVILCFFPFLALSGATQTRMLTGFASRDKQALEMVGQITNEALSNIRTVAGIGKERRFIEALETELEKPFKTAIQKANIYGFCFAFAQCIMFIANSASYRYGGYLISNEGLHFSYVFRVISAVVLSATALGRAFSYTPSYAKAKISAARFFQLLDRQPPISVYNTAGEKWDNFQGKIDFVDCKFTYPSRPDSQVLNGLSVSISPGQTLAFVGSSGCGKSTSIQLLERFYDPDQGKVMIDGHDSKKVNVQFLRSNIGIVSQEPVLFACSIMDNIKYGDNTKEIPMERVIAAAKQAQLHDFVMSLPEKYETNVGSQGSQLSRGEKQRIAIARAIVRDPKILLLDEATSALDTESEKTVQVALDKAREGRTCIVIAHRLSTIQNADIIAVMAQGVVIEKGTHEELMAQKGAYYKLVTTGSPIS

For `[2H]C([2H])([2H])C(c1cc(C(C)(C)C)c(NC(=O)c2c[nH]c3ccccc3c2=O)cc1O)(C([2H])([2H])[2H])C([2H])([2H])[2H]` [Deutivacaftor, deutivacaftor], the “magnitude of ROS increase compared with another compound (in words)” value with HepG2 cells [1] is recorded as “nearly identical levels of ROS increases at the same concentrations as ivacaftor”. Moreover, the “decrease in OCR at 10 μM” value in the test with HepG2 cells [2] is recorded as ~ 50%.

A word on the IC50: it is the concentration needed to halve the response being measured. Turning to `Cc1nn(C)cc1S(=O)(=O)NC(=O)c1ccc(-n2ccc(OCC(C)(C)C(F)(F)F)n2)nc1N1C[C@@H](C)CC1(C)C` [Elexacaftor, elexacaftor], the “concentrations with significant increases in ROS” value in the test on HepG2 cells [1] worked out at 40 µM. For the same compound, in the test with HepG2 cells [2], the “decrease in OCR within predicted physiological range (in words)” value was “induced a decrease in OCR”. The same compound showed an IC50 against human BSEP of 37.1 µM.

`CC(C)(C)c1cc(C(C)(C)C)c(NC(=O)c2c[nH]c3ccccc3c2=O)cc1O` [Ivacaftor, ivacaftor]: the “magnitude of ROS increase compared with another compound (in words)” value in the test on HepG2 cells [1] was “matched or surpassed that of the positive control, troglitazone”. In addition, in the test on HepG2 cells [2], the “decrease in OCR at 10 μM” value is recorded as ~ 50% and the “decrease in OCR within predicted physiological range (in words)” value is “induced the most prominent decrease in OCR”. Besides, the IC50 against human BSEP was above 100 µM.

Take `CC(C)(C)c1cc(C(C)(C)CO)c(O)cc1NC(=O)c1c[nH]c2ccccc2c1=O` [M1 ivacaftor]: the “concentrations with significant increases in ROS” value in the test on HepG2 cells [1] is 100 µM. For the same compound, the “decrease in OCR within predicted physiological range (in words)” value with HepG2 cells [2] was “did not induce any notable decrease”.

Consider `CC(=O)N[C@@H](CS)C(=O)O` [NAC, n‐acetyl cysteine], for which the “increase in levels of GSH in the liver” value in the test with GSH in the liver was 50%. In addition, in the test on liver GSH, the “recovery of liver GSH compared with untreated values” was 75% and the “recovery of mitochondrial GSH compared with untreated values” was 45%.

As to `CC(C)(CO)c1cc2cc(NC(=O)C3(c4ccc5c(c4)OC(F)(F)O5)CC3)c(F)cc2n1C[C@@H](O)CO` [Tezacaftor, tezacaftor], in the test with HepG2 cells [2], the “decrease in OCR within predicted physiological range (in words)” value was “did not induce a notable decrease in OCR”. The IC50 against human BSEP was above 100 µM.

These data come from paper PMC12746516 (Clinical Pharmacology and Therapeutics, 2025).
